Results taken from ChEMBL document CHEMBL1649392, “Synthesis of substituted 3-amino-N-phenyl-1H-indazole-1-carboxamides endowed with antiproliferative activity” (Eur J Med Chem, 2011).

Tests used:
Format in all cases: functional
A498 = assay: Antiproliferative activity against human A498 cells after 48 hrs by sulforhodamine B assay; conditions: A498, 48 h
How it was run: (§1)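 NCI 60-cell-line panel covering nine cancer types (leukemia, non-small cell lung, colon, CNS, melanoma, ovarian, renal, prostate, breast). Compounds were first tested at a single dose, then in a five-dose screen (series starting 0.01, 0.1 …) if they met NCI threshold criteria. Reported per line: GI50 (molar concentration inhibiting 50% net growth), TGI (total growth inhibition) and LC50 (50% net cell death).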

SNB-75 = assay: Antiproliferative activity against human SNB75 cells after 48 hrs by sulforhodamine B assay; conditions: SNB-75, 48 h; how it was run: as §1
PC-3 = assay: Antiproliferative activity against human PC3 cells after 48 hrs by sulforhodamine B assay; conditions: PC-3, 48 h; how it was run: as §1
MDA-MB-231 = assay: Antiproliferative activity against human MDA-MB-231 cells after 48 hrs by sulforhodamine B assay; conditions: MDA-MB-231, 48 h; how it was run: as §1
[1] = Antiproliferative activity against human Hs 578T cells after 48 hrs by sulforhodamine B assay; how it was run: as §1
OVCAR-8 = assay: Antiproliferative activity against human OVCAR8 cells after 48 hrs by sulforhodamine B assay; conditions: OVCAR-8, 48 h; how it was run: as §1
HOP-92 = assay: Antiproliferative activity against human HOP92 cells after 48 hrs by sulforhodamine B assay; conditions: HOP-92, 48 h; how it was run: as §1
NCI-H460 = assay: Antiproliferative activity against human NCI-H460 cells after 48 hrs by sulforhodamine B assay; conditions: NCI-H460, 48 h; how it was run: as §1
SK-MEL-2 = assay: Antiproliferative activity against human SK-MEL-2 cells after 48 hrs by sulforhodamine B assay; conditions: SK-MEL-2, 48 h; how it was run: as §1
OVCAR-5 = assay: Antiproliferative activity against human OVCAR5 cells after 48 hrs by sulforhodamine B assay; conditions: OVCAR-5, 48 h; how it was run: as §1
Malme-3M = assay: Antiproliferative activity against human MALME-3M cells after 48 hrs by sulforhodamine B assay; how it was run: as §1
IGROV-1 = assay: Antiproliferative activity against human IGROV1 cells after 48 hrs by sulforhodamine B assay; conditions: IGROV-1, 48 h; how it was run: as §1
HCT-15 = assay: Antiproliferative activity against human HCT15 cells after 48 hrs by sulforhodamine B assay; conditions: HCT-15, 48 h; how it was run: as §1
NCI-H226 = assay: Antiproliferative activity against human NCI-H226 cells after 48 hrs by sulforhodamine B assay; conditions: NCI-H226, 48 h; how it was run: as §1
NCI-H522 = assay: Antiproliferative activity against human NCI-H522 cells after 48 hrs by sulforhodamine B assay; conditions: NCI-H522, 48 h; how it was run: as §1
SNB-19 = assay: Antiproliferative activity against human SNB19 cells after 48 hrs by sulforhodamine B assay; conditions: SNB-19, 48 h; how it was run: as §1
NCI-H23 = assay: Antiproliferative activity against human NCI-H23 cells after 48 hrs by sulforhodamine B assay; conditions: NCI-H23, 48 h; how it was run: as §1
OVCAR-4 = assay: Antiproliferative activity against human OVCAR4 cells after 48 hrs by sulforhodamine B assay; conditions: OVCAR-4, 48 h; how it was run: as §1
DU-145 = assay: Antiproliferative activity against human DU145 cells after 48 hrs by sulforhodamine B assay; conditions: DU-145, 48 h; how it was run: as §1
SK-OV-3 = assay: Antiproliferative activity against human SKOV3 cells after 48 hrs by sulforhodamine B assay; conditions: SK-OV-3, 48 h; how it was run: as §1
SF-295 = assay: Antiproliferative activity against human SF295 cells after 48 hrs by sulforhodamine B assay; conditions: SF-295, 48 h; how it was run: as §1
ACHN = assay: Antiproliferative activity against human ACHN cells after 48 hrs by sulforhodamine B assay; how it was run: as §1
SW-620 = assay: Antiproliferative activity against human SW620 cells after 48 hrs by sulforhodamine B assay; conditions: SW-620, 48 h
How it was run: (§2)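 NCI 60-cell-line panel screen: single dose 10 µM first, then 5-dose testing (0.01, 0.1, … molar series). For each line, GI50 is the molar concentration giving 50% inhibition of net cell growth, TGI gives total inhibition of net growth, and LC50 gives 50% net cell death. Method follows the NCI DTP protocol.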

SK-MEL-28 = assay: Antiproliferative activity against human SK-MEL-28 cells after 48 hrs by sulforhodamine B assay; conditions: SK-MEL-28, 48 h; how it was run: as §1
UO-31 = assay: Antiproliferative activity against human UO31 cells after 48 hrs by sulforhodamine B assay; conditions: UO-31, 48 h; how it was run: as §2
SN12C = assay: Antiproliferative activity against human SN12C cells after 48 hrs by sulforhodamine B assay; how it was run: as §1
[2] = Antiproliferative activity against human […] cells after 48 hrs by sulforhodamine B assay; how it was run: as §1
HCT-116 = assay: Antiproliferative activity against human HCT116 cells after 48 hrs by sulforhodamine B assay; conditions: HCT-116, 48 h; how it was run: as §1
NCI-H322M = assay: Antiproliferative activity against human NCI-H322M cells after 48 hrs by sulforhodamine B assay; how it was run: as §1
SF-268 = assay: Antiproliferative activity against human SF268 cells after 48 hrs by sulforhodamine B assay; conditions: SF-268, 48 h; how it was run: as §1
CAKI-1 = assay: Antiproliferative activity against human Caki1 cells after 48 hrs by sulforhodamine B assay; conditions: CAKI-1, 48 h; how it was run: as §1
[3] = read-out: LC50 (the source's name)

Compound: Nc1nn(C(=O)Nc2ccc(Cc3ccccc3)cc2)c2ccc(Cl)cc12
- GI50 (A498): 16.1 µM
- TGI (A498): 60.7 µM
- CC50 (A498; [3]): > 100 µM
- GI50 (SNB-75): 14 µM
- LC50 (concentration causing 50% net cell death) (SNB-75): 74.5 µM
- TGI (SNB-75): 32.3 µM
- GI50 (PC-3): 2.9 µM
- TGI (PC-3): 44.3 µM
- CC50 (PC-3; [3]): > 100 µM
- GI50 (MDA-MB-231): 5.33 µM
- TGI (MDA-MB-231): 37.6 µM
- CC50 (MDA-MB-231; [3]): > 100 µM
- GI50 [1]: 13.3 µM
- TGI [1]: 41.7 µM
- CC50 [1, 3]: > 100 µM
- GI50 (OVCAR-8): 14.9 µM
- TGI (OVCAR-8): > 100 µM
- CC50 (OVCAR-8; [3]): > 100 µM
- GI50 (HOP-92): 10.7 µM
- LC50 (HOP-92): > 100 µM
- TGI (HOP-92): 33.7 µM
- GI50 (NCI-H460): 0.0645 µM
- TGI (NCI-H460): 14.7 µM
- CC50 (NCI-H460; [3]): 60.6 µM
- GI50 (SK-MEL-2): 33.6 µM
- TGI (SK-MEL-2): > 100 µM
- CC50 (SK-MEL-2; [3]): > 100 µM
- GI50 (OVCAR-5): 18.8 µM
- TGI (OVCAR-5): > 100 µM
- CC50 (OVCAR-5; [3]): > 100 µM
- GI50 (Malme-3M): 6.69 µM
- LC50 (concentration causing 50% net cell death) (Malme-3M): > 100 µM
- TGI (Malme-3M): 54.8 µM
- GI50 (IGROV-1): 13.7 µM
- TGI (IGROV-1): > 100 µM
- CC50 (IGROV-1; [3]): > 100 µM
- GI50 (HCT-15): 0.0458 µM
- LC50 (concentration causing 50% net cell death) (HCT-15): > 100 µM
- TGI (HCT-15): > 100 µM
- GI50 (NCI-H226): 15.4 µM
- TGI (NCI-H226): 66.7 µM
- CC50 (NCI-H226; [3]): > 100 µM
- GI50 (NCI-H522): 15.6 µM
- LC50 (concentration causing 50% net cell death) (NCI-H522): > 100 µM
- TGI (NCI-H522): > 100 µM
- GI50 (SNB-19): 14.6 µM
- TGI (SNB-19): 43.3 µM
- CC50 (SNB-19; [3]): > 100 µM
- GI50 (NCI-H23): 5.34 µM
- TGI (NCI-H23): 68.4 µM
- CC50 (NCI-H23; [3]): > 100 µM
- GI50 (OVCAR-4): 5.73 µM
- TGI (OVCAR-4): 34.3 µM
- CC50 (OVCAR-4; [3]): > 100 µM
- GI50 (DU-145): 10.4 µM
- TGI (DU-145): 28.9 µM
- CC50 (DU-145; [3]): 80 µM
- GI50 (SK-OV-3): 15.8 µM
- TGI (SK-OV-3): 50.5 µM
- CC50 (SK-OV-3; [3]): > 100 µM
- GI50 (SF-295): 0.0515 µM
- LC50 (SF-295): > 100 µM
- TGI (SF-295): 24.2 µM
- GI50 (ACHN): 0.0468 µM
- TGI (ACHN): 17.4 µM
- CC50 (ACHN; [3]): > 100 µM
- GI50 (SW-620): 0.0565 µM
- TGI (SW-620): 76.5 µM
- CC50 (SW-620; [3]): > 100 µM
- GI50 (SK-MEL-28): 18.5 µM
- TGI (SK-MEL-28): > 100 µM
- CC50 (SK-MEL-28; [3]): > 100 µM
- GI50 (UO-31): 3.12 µM
- TGI (UO-31): 84.5 µM
- CC50 (UO-31; [3]): > 100 µM
- GI50 (SN12C): 14.6 µM
- TGI (SN12C): 42.9 µM
- CC50 (SN12C; [3]): > 100 µM
- GI50 [2]: 2.58 µM
- TGI [2]: 46.5 µM
- CC50 [2, 3]: > 100 µM
- GI50 (HCT-116): 0.467 µM
- LC50 (concentration causing 50% net cell death) (HCT-116): 77.2 µM
- TGI (HCT-116): 25.1 µM
- GI50 (NCI-H322M): 18.2 µM
- TGI (NCI-H322M): > 100 µM
- CC50 (NCI-H322M; [3]): > 100 µM
- GI50 (SF-268): 13 µM
- TGI (SF-268): 47.7 µM
- CC50 (SF-268; [3]): > 100 µM
- GI50 (CAKI-1): 0.217 µM
- TGI (CAKI-1): > 100 µM
- CC50 (CAKI-1; [3]): > 100 µM
